Test results reported in ChEMBL document CHEMBL6177935, “Design and synthesis of novel multi-target tetrabromophthalimides as CBS and Topo-II inhibitors and DNA intercalators” (RSC Med Chem, 2024).
The source made the active and inactive calls. The calls are words filed in the database; no cut-off is given here.

Tests used:
A-375 = test: Growth inhibition of human A-375 cells at 100 ug/ml measured after 48 hrs by SRB assay relative to control; type: functional; settings: dose 100.0 µg/ml, pooled result: one value given for 15 cell lines, strains, targets or settings
Outline: (§1)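 SRB screen on fifteen human cancer lines. Cells seeded at 3×10^3 per well and left 24 h to attach. A single concentration of 100 µg/mL was tested in triplicate wells for 48 h, with 1% v/v DMSO as vehicle control. Cells fixed in 20% TCA, stained with 0.4% SRB and read at 570 nm. Survival fraction = OD treated/OD control.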

MCF7 = test: Growth inhibition of human MCF7 cells at 100 ug/ml measured after 48 hrs by SRB assay relative to control; type: functional; settings: dose 100.0 µg/ml, pooled result: one value given for 15 cell lines, strains, targets or settings; outline: as §1
Caco-2 = test: Growth inhibition of human Caco-2 cells at 100 ug/ml measured after 48 hrs by SRB assay relative to control; type: functional; settings: dose 100.0 µg/ml, pooled result: one value given for 15 cell lines, strains, targets or settings; outline: as §1
PC-3 = test: Growth inhibition of human PC-3 cells at 100 ug/ml measured after 48 hrs by SRB assay relative to control; type: functional; settings: dose 100.0 µg/ml, pooled result: one value given for 15 cell lines, strains, targets or settings; outline: as §1
HN = test: Growth inhibition of human HN cells at 100 ug/ml measured after 48 hrs by SRB assay relative to control; type: functional; settings: dose 100.0 µg/ml, pooled result: one value given for 15 cell lines, strains, targets or settings; outline: as §1
FaDu = test: Growth inhibition of human FaDu cells at 100 ug/ml measured after 48 hrs by SRB assay relative to control; type: functional; settings: dose 100.0 µg/ml, pooled result: one value given for 15 cell lines, strains, targets or settings; outline: as §1
HNO 97 cell line = test: (§2) Growth inhibition of human HNO 97 cells at 100 ug/ml measured after 48 hrs by SRB assay relative to control; type: functional; settings: dose 100.0 µg/ml, pooled result: one value given for 15 cell lines, strains, targets or settings; outline: as §1
HeLa = test: Growth inhibition of human HeLa cells at 100 ug/ml measured after 48 hrs by SRB assay relative to control; type: functional; settings: dose 100.0 µg/ml, pooled result: one value given for 15 cell lines, strains, targets or settings; outline: as §1
HEp-2 = test: Growth inhibition of human HEp-2 cells at 100 ug/ml measured after 48 hrs by SRB assay relative to control; type: functional; settings: dose 100.0 µg/ml, pooled result: one value given for 15 cell lines, strains, targets or settings; outline: as §1
MDA-MB-468 = test: Growth inhibition of human MDA-MB-468 cells at 100 ug/ml measured after 48 hrs by SRB assay relative to control; type: functional; settings: dose 100.0 µg/ml, pooled result: one value given for 15 cell lines, strains, targets or settings; outline: as §1
NCI-H1299 = test: Growth inhibition of human NCI-H1299 cells at 100 ug/ml measured after 48 hrs by SRB assay relative to control; type: functional; settings: dose 100.0 µg/ml, pooled result: one value given for 15 cell lines, strains, targets or settings; outline: as §1
HCT-116 = test: Growth inhibition of human HCT-116 cells at 100 ug/ml measured after 48 hrs by SRB assay relative to control; type: functional; settings: dose 100.0 µg/ml, pooled result: one value given for 15 cell lines, strains, targets or settings; outline: as §1
HepG2 = test: Growth inhibition of human HepG2 cells at 100 ug/ml measured after 48 hrs by SRB assay relative to control; type: functional; settings: dose 100.0 µg/ml, pooled result: one value given for 15 cell lines, strains, targets or settings; outline: as §1
A-431 = test: Growth inhibition of human A-431 cells at 100 ug/ml measured after 48 hrs by SRB assay relative to control; type: functional; settings: dose 100.0 µg/ml, pooled result: one value given for 15 cell lines, strains, targets or settings; outline: as §1
A549 = test: Growth inhibition of human A549 cells at 100 ug/ml measured after 48 hrs by SRB assay relative to control; type: functional; settings: dose 100.0 µg/ml, pooled result: one value given for 15 cell lines, strains, targets or settings; outline: as §1
DNA topoisomerase 2-beta [1] = target: T1, DNA topoisomerase 2-beta (Homo sapiens, UniProt Q02880); test: Inhibition of human topoisomerase IIB-mediated DNA fragmentation
[2] = as §2; type: functional, HNO 97 cell line; settings: HNO 97, 48 h, pooled result: one value given for 15 cell lines, strains, targets or settings, read-out: GI; outline: as §1
DNA topoisomerase 2-beta [3] = target: T1, DNA topoisomerase 2-beta; test: Inhibition of human topoisomerase IIB by sandwich ELISA
Tubulin (Homo sapiens) = Tubulin (Homo sapiens) (UniProt P68371+Q9H4B7+P0DPH7+P68366+Q13509+Q71U36+P04350+Q3ZCM7+P07437+P68363+Q9BQE3+Q6PEY2+Q13885+Q9BVA1+Q9BUF5); test: (§3) Inhibition of [3H]-colchicine binding to biotinylated-tubulin (unknown origin) measured after 45 mins by scintillation counting analysis; type: protein-complex assay
Outline: (§4)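 Scintillation proximity assay run at 37 °C. Incubated 45 min at 37 °C, then the plate was read and percent inhibition calculated from raw counts.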

Tubulin = test: as §3; type: protein-complex assay, Homo sapiens; outline: as §4

T1 sequence (Q02880 whole entry, the tested form may be a part): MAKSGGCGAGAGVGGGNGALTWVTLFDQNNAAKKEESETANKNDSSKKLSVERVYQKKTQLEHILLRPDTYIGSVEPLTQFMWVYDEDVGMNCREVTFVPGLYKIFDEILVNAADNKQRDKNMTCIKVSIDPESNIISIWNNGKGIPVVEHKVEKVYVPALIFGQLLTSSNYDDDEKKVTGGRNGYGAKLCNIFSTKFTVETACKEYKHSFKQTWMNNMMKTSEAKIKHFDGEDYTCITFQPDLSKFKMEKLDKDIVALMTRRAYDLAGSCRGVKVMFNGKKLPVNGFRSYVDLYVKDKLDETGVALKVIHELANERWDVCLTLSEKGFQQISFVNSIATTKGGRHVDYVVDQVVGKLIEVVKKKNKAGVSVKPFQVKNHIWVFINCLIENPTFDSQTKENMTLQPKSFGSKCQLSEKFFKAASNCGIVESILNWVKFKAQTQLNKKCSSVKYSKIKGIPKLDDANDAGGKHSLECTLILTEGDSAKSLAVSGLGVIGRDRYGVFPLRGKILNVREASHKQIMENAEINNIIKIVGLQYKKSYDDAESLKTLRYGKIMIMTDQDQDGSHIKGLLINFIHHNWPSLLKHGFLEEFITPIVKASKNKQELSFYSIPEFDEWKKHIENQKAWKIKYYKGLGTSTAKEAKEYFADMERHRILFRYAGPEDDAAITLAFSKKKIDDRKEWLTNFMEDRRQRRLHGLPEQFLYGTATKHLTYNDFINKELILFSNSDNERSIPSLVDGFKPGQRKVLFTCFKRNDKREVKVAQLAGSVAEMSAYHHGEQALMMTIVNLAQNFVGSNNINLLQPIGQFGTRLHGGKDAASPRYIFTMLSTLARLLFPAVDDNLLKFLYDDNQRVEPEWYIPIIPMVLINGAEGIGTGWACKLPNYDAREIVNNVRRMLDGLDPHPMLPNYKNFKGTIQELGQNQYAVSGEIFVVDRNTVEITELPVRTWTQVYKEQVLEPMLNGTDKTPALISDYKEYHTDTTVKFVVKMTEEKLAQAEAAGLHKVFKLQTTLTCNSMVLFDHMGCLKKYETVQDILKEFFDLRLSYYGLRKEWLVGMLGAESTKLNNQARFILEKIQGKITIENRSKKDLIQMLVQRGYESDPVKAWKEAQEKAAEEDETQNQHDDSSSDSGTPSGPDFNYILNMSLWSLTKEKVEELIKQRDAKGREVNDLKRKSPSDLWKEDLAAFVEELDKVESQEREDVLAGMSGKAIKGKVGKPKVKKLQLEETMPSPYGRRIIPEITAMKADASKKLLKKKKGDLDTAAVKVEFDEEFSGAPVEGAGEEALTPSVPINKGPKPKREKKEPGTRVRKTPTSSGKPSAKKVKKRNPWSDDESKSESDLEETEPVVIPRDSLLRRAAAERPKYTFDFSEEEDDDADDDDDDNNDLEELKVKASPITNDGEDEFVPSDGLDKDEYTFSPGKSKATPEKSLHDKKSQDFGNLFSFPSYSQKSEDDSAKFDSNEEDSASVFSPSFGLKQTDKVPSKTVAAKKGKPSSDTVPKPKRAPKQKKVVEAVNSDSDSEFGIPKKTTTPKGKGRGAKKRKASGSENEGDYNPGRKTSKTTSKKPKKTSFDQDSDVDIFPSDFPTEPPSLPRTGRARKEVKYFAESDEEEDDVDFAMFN

Compound	growth inhibition (GI) (A-375)	growth inhibition (GI) (MCF7)	growth inhibition (GI) (Caco-2)	growth inhibition (GI) (PC-3)	growth inhibition (GI) (HN)	growth inhibition (GI) (FaDu)	growth inhibition (GI) (HNO 97 cell line)	growth inhibition (GI) (HeLa)	growth inhibition (GI) (HEp-2)	growth inhibition (GI) (MDA-MB-468)	growth inhibition (GI) (NCI-H1299)	growth inhibition (GI) (HCT-116)	growth inhibition (GI) (HepG2)	growth inhibition (GI) (A-431)	growth inhibition (GI) (A549)	inhibition (DNA topoisomerase 2-beta [1])	inhibition (DNA topoisomerase 2-beta [3])	further results
CC(=O)N1C(=O)c2c(Br)c(Br)c(Br)c(Br)c2C1=O	Active	Active	Active	Active	Active	Active	Active	Active	Active	Active	Active	Active	Active	Active	Active			
O=C(O)[C@H](Cc1c[nH]c2ccccc12)N1C(=O)c2c(Br)c(Br)c(Br)c(Br)c2C1=O																Active	Active; Weak Inhibition Observed	inhibition of growth at 100 µg/mL [2]: 75.1%
O=C1c2c(Br)c(Br)c(Br)c(Br)c2C(=O)N1c1nnn[nH]1	Active	Active	Active	Active	Active	Active	Active	Active	Active	Active	Active	Active	Active	Active	Active	Active	Active	inhibition (Tubulin (Homo sapiens)): Active
COc1cccc2c1C(=O)c1c(O)c3c(c(O)c1C2=O)C[C@@](O)(C(=O)CO)C[C@@H]3O[C@H]1C[C@H](N)[C@H](O)[C@H](C)O1 [DOXORUBICIN]																Active		inhibition of growth at 100 µg/mL [2]: 70.2%; IC50 (DNA topoisomerase 2-beta [3]): 12.7 µM
COc1cc([C@@H]2c3cc4c(cc3[C@@H](O[C@@H]3O[C@@H]5CO[C@@H](C)O[C@H]5[C@H](O)[C@H]3O)[C@H]3COC(=O)[C@H]23)OCO4)cc(OC)c1O																Active		
CC(=O)NC(=S)NN1C(=O)c2c(Br)c(Br)c(Br)c(Br)c2C1=O	Active	Active	Active	Active	Active	Active	Active	Active	Active	Active	Active	Active	Active	Active	Active			
O=C1c2c(Br)c(Br)c(Br)c(Br)c2C(=O)N1c1nnc[nH]1	Active	Active	Active	Active	Active	Active	Active	Active	Active	Active	Active	Active	Active	Active	Active	Active	Active	inhibition (Tubulin (Homo sapiens)): Active; Weak Inhibition Observed
O=C1c2c(Br)c(Br)c(Br)c(Br)c2C(=O)N1c1ccc([Se][Se]c2ccc(N3C(=O)c4c(Br)c(Br)c(Br)c(Br)c4C3=O)cc2)cc1	Active	Active	Active	Active	Active	Active	Active	Active	Active	Active	Active	Active	Active	Active	Active			
O=C1CCC(N2C(=O)c3c(Br)c(Br)c(Br)c(Br)c3C2=O)C(=O)O1 (stereo unspecified)	Active; Weak Inhibition Observed	Active; Weak Inhibition Observed	Active; Weak Inhibition Observed	Active; Weak Inhibition Observed	Active; Weak Inhibition Observed	Active; Weak Inhibition Observed	Active; Weak Inhibition Observed	Active; Weak Inhibition Observed	Active; Weak Inhibition Observed	Active; Weak Inhibition Observed	Active; Weak Inhibition Observed	Active; Weak Inhibition Observed	Active; Weak Inhibition Observed	Active; Weak Inhibition Observed	Active; Weak Inhibition Observed			
CC(=O)n1c(-c2ccc(N3C(=O)c4c(Br)c(Br)c(Br)c(Br)c4C3=O)cc2)nc2ccccc21	Active	Active	Active	Active	Active	Active	Active	Active	Active	Active	Active	Active	Active	Active	Active	Active	Active	IC50 (Tubulin): 6.94 µM
CC(=O)N(NC(=S)NN1C(=O)c2c(Br)c(Br)c(Br)c(Br)c2C1=O)C(C)=O	Active	Active	Active	Active	Active	Active	Active	Active	Active	Active	Active	Active	Active	Active	Active			
